The record followed here is ChEMBL document CHEMBL1122008, “Lipophilic 5'-(alkyl phosphate) esters of 1-beta-D-arabinofuranosylcytosine and its N4-acyl and 2,2'-anhydro-3'-O-acyl derivatives as potential prodrugs” (1982).

Format in all cases: functional
The subject of assay [1] is Mus musculus. The assay can be described thus: Antitumor activity against L1210/ara-C leukemia in mice (Percent increase in life span.) at the dose of 468 mg/kg. Put shortly:
(§1)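 Same protocol as the L1210 assay, but with 10^5 kinase-deficient L1210/ara-C cells inoculated ip into male B6D2F1J mice (groups of 5–9) on day 0. Treatment begins day 1, qd×5 or q4d(2,6). %ILS = (T/C − 1)×100 using median survival times of treated and control groups. Body weight recorded days 1 and 7.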

For assay [2], the system named is Mus musculus. The assay can be described thus: Antitumor activity against L1210/ara-C leukemia in mice (Average 7-day weight change) at the dose of 117 mg/kg. Put shortly: (§2)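 Male B6D2F1J mice (5–9 per group) were given 10^5 L1210/ara-C cells i.p. on day 0, with treatment from day 1 on qd×5 or q4d(2,6). Vehicles were sterile water, pH 7.4 0.05 M phosphate buffer, or a Tween 80/CMC/benzyl alcohol saline suspension. Weights were taken on days 1 and 7; change is expressed in g/mouse and as a percentage.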

Assay [3] concerns Mus musculus. The assay can be described thus: Antitumor activity against L1210 leukemia in mice (Average 7-day weight change) at the dose of 117 mg/kg. Put shortly:
(§3)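 Male B6D2F1J mice, groups of five to nine, inoculated ip with 10^5 L1210 cells on day 0. Drug treatment started day 1 on qd×5 or q4d(2,6) schedule. Vehicles: ara-C in sterile water; the n-butyl phosphate ester in 0.05 M pH 7.4 potassium phosphate buffer; others as suspensions in 0.4% Tween 80/0.5% low-density CMC/0.9% benzyl alcohol/0.9% saline. Mice weighed days 1 and 7; 7-day weight change given as g/mouse and %.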

The test system of assay [4] is Mus musculus. The assay can be described thus: Antitumor activity against L1210 leukemia in mice (Average 7-day weight change (%)) at the dose of 117 mg/kg. Put shortly:
as §3

The subject of assay [5] is Mus musculus. The assay can be described thus: Antitumor activity against L1210 leukemia in mice (Percent increase in life span.) at the dose of 468 mg/kg (mice surviving 20 or more days). Put shortly:
(§4)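 Male B6D2F1J mice, groups of 5–9, inoculated ip with 10^5 L1210 cells on day 0. Dosing starts day 1 on a qd×5 or q4d(2,6) schedule. Vehicles are sterile water, pH 7.4 0.05 M potassium phosphate buffer, or 0.4% Tween 80/0.5% CMC/0.9% benzyl alcohol/0.9% saline. %ILS = (T/C − 1)×100 from median survival. Weights taken days 1 and 7.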

In assay [6] the test system is Mus musculus. The assay can be described thus: Antitumor activity against L1210/ara-C leukemia in mice (Percent increase in life span.) at the dose of 234 mg/kg. Put shortly:
as §1

The subject of assay [7] is Mus musculus. The assay can be described thus: Antitumor activity against L1210/ara-C leukemia in mice (Average weight per mouse on day 1.) at the dose of 117 mg/kg. Put shortly: (§5)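 Male B6D2F1J mice, groups of 5–9, inoculated ip with 10^5 L1210/ara-C cells on day 0. Dosing began day 1 on a qd×5 or q4d(2,6) schedule. Ara-C was given in sterile water, the n-butyl phosphate ester in 0.05 M pH 7.4 potassium phosphate buffer, and others as suspensions in 0.4% Tween 80/0.5% CMC/0.9% benzyl alcohol/0.9% saline. Mice were weighed on days 1 and 7; 7-day change given in g and %.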

The subject of assay [8] is Mus musculus. The assay can be described thus: Antitumor activity against L1210/ara-C leukemia in mice (Average 7-day weight change) at the dose of 468 mg/kg. Put shortly: as §2
Assay [9] has as its system Mus musculus. The assay can be described thus: Antitumor activity against L1210/ara-C leukemia in mice (Average 7-day weight change) at the dose of 234 mg/kg. Put shortly:
as §2

The test system of assay [10] is Mus musculus. The assay can be described thus: Antitumor activity against L1210 leukemia in mice (Average weight per mouse on day 1.) at the dose of 117 mg/kg. Put shortly: (§6)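 Male B6D2F1J mice (5–9 per group) received 10^5 L1210 cells i.p. on day 0 and drug from day 1, given qd×5 or q4d(2,6). Vehicles were sterile water, 0.05 M potassium phosphate pH 7.4, or 0.4% Tween 80/0.5% CMC/0.9% benzyl alcohol/0.9% saline. Read-out is average body weight per mouse (g) on day 1.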

The test system of assay [11] is Mus musculus. The assay can be described thus: Antitumor activity against L1210 leukemia in mice (Average weight per mouse on day 1.) at the dose of 234 mg/kg. Put shortly:
as §6

Assay [12] relates to Mus musculus. The assay can be described thus: Antitumor activity against L1210/ara-C leukemia in mice (Average 7-day weight change (%)) at the dose of 468 mg/kg. Put shortly: as §2
Assay [13] deals with Mus musculus. The assay can be described thus: Antitumor activity against L1210 leukemia in mice (Average 7-day weight change) at the dose of 468 mg/kg. Put shortly: as §3
In assay [14] the test system is Mus musculus. The assay can be described thus: Antitumor activity against L1210 leukemia in mice (Average 7-day weight change (%)) at the dose of 468 mg/kg. Put shortly: as §3
Assay [15] deals with Mus musculus. The assay can be described thus: Antitumor activity against L1210/ara-C leukemia in mice (Average weight per mouse on day 1.) at the dose of 234 mg/kg. Put shortly: as §5
The subject of assay [16] is Mus musculus. The assay can be described thus: Antitumor activity against L1210 leukemia in mice (Average 7-day weight change (%)) at the dose of 234 mg/kg. Put shortly: as §3
For assay [17], the system named is Mus musculus. The assay can be described thus: Antitumor activity against L1210/ara-C leukemia in mice (Average 7-day weight change (%)) at the dose of 117 mg/kg. Put shortly:
as §2

In assay [18] the test system is Mus musculus. The assay can be described thus: Antitumor activity against L1210 leukemia in mice (Percent increase in life span.) at the dose of 117 mg/kg. Put shortly: as §4
The test system of assay [19] is Mus musculus. The assay can be described thus: Antitumor activity against L1210/ara-C leukemia in mice (Average weight per mouse on day 1.) at the dose of 468 mg/kg. Put shortly: as §5
Assay [20] has as its system Mus musculus. The assay can be described thus: Antitumor activity against L1210 leukemia in mice (Average 7-day weight change) at the dose of 234 mg/kg. Put shortly: as §3
In assay [21] the test system is Mus musculus. The assay can be described thus: Antitumor activity against L1210/ara-C leukemia in mice (Percent increase in life span.) at the dose of 117 mg/kg. Put shortly:
as §1

In assay [22] the test system is Mus musculus. The assay can be described thus: Antitumor activity against L1210 leukemia in mice (Percent increase in life span.) at the dose of 234 mg/kg (mice surviving 20 or more days). Put shortly:
as §4

For assay [23], the system named is Mus musculus. The assay can be described thus: Antitumor activity against L1210/ara-C leukemia in mice (Average 7-day weight change (%)) at the dose of 234 mg/kg. Put shortly:
as §2

In assay [24] the test system is Mus musculus. The assay can be described thus: Antitumor activity against L1210 leukemia in mice (Average weight per mouse on day 1.) at the dose of 468 mg/kg. Put shortly:
as §6

For the compound `CCCCCCCCCCCCCCCC(=O)O[C@H]1[C@@H]2Oc3nc(=N)ccn3[C@@H]2O[C@@H]1COP(=O)(O)OCC`, the ILS at 468 mg/kg in assay [1] was -13%; in assay [5], 100%. The Weight change is reported as 2 g mouse-1 in [2]; -1.6 g mouse-1 in assay [3]; -7% in [4]; -2.4 g mouse-1 in assay [8]; 0.2 g mouse-1 in [9]; -20% in assay [12]. The Weight change in assay [13] was -3.8 g mouse-1; in assay [14], -16%; in assay [16], -11%; in assay [17] it was 9%; in assay [20], -2.6 g mouse-1; in assay [23] it was 1%. Also, the ILS at 234 mg/kg was determined as 0% in [6] and 138% in assay [22]. Moreover, the Average weight was 22.4 g mouse-1 in [7]; 24.4 g mouse-1 in [10]; 24.2 g mouse-1 in assay [11]; 21.4 g mouse-1 in assay [15]; 22 g mouse-1 in assay [19]; 23.6 g mouse-1 in assay [24]. In addition, the ILS at 117 mg/kg in assay [18] is 75%; in assay [21] it was 0%.
